From ChEMBL document CHEMBL4304834, “3-Amino-chromanes and Tetrahydroquinolines as Selective 5-HT2B, 5-HT7, or σ1 Receptor Ligands” (ACS Med Chem Lett, 2019) come the findings set out here.

The target of data set [1] is 5-hydroxytryptamine receptor 5A (Homo sapiens, UniProt P47898). Put plainly: Displacement of [3H]-LSD from human recombinant 5-HT5A receptor expressed in Flp-In CHO cells at 10 uM after 90 mins by microbeta scintillation counting method relative to control. It counts as cell-based. The method, boiled down: (§1)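 Radioligand binding run by the NIMH Psychoactive Drug Screening Program. […] Otherwise Ki comes from sigmoidal curve fits of triplicate measurements in a single experiment, or is averaged over repeated experiments each run in triplicate.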
(Loss of bound radioactivity is the signal in a displacement assay; it reports binding, not function.)

Data set [2] deals with Beta-2 adrenergic receptor (Homo sapiens, UniProt P07550). Kind of data set: Displacement of [3H]-CGP12177 from human recombinant adrenergic Beta2 receptor expressed in Flp-In HEK cells at 10 uM after 90 mins by microbeta scintillation counting method relative to control. It counts as cell-based. Summed up: as §1
The next data set is filed under the species Rattus norvegicus. Put plainly: Displacement of [3H]-Flunitrazepam from BZP receptor in rat brain at 10 uM after 90 mins by microbeta scintillation counting method. It counts as tissue-based. Summed up: as §1
The target in data set [3] is Sodium-dependent noradrenaline transporter (Homo sapiens, UniProt P23975). Put plainly: Displacement of [3H]-Nisoxetine from human recombinant NET receptor expressed in stable HEK cells at 10 uM after 90 mins by microbeta scintillation counting method relative to control. It counts as cell-based. The method, boiled down: as §1
The species named for data set [4] is Homo sapiens. Kind of data set: Selectivity index, ratio of Ki for human recombinant 5-HT2B receptor to Ki for human recombinant sigma1 receptor.
The species named for data set [5] is Homo sapiens. Put plainly: Selectivity index, ratio of Ki for human recombinant 5-HT1D receptor to Ki for human recombinant sigma1 receptor.
The species named for data set [6] is Homo sapiens. Kind of data set: Selectivity index, ratio of Ki for human recombinant 5-HT1E receptor to Ki for human recombinant sigma1 receptor.
The species entered for data set [7] is Homo sapiens. Kind of data set: Selectivity index, ratio of Ki for human recombinant 5-HT2C receptor to Ki for human recombinant sigma1 receptor.
For data set [8], the species on record is Homo sapiens. Kind of data set: Selectivity index, ratio of Ki for human recombinant 5-HT3 receptor to Ki for human recombinant sigma1 receptor.
For data set [9], the species on record is Homo sapiens. Put plainly: Selectivity index, ratio of Ki for human recombinant 5-HT6 receptor to Ki for human recombinant sigma1 receptor.
The species named for data set [10] is Homo sapiens. Kind of data set: Selectivity index, ratio of Ki for human recombinant 5-HT7A receptor to Ki for human recombinant sigma1 receptor.
For data set [11], the species on record is Homo sapiens. Kind of data set: Selectivity index, ratio of Ki for human recombinant adrenergic alpha1A receptor to Ki for human recombinant sigma1 receptor. The method, boiled down: (§2)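 Both Ki values in each ratio come from NIMH Psychoactive Drug Screening Program radioligand binding. […] Other targets were given full binding curves, measured in triplicate, and Ki was taken from a sigmoidal curve fit. Some values were repeated in duplicate or triplicate independent experiments.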

The species named for data set [12] is Homo sapiens. Kind of data set: Selectivity index, ratio of Ki for human recombinant adrenergic Alpha1B receptor to Ki for human recombinant sigma1 receptor. The method, boiled down:
as §2

The species named for data set [13] is Homo sapiens. Put plainly: Selectivity index, ratio of Ki for human recombinant adrenergic Alpha2C receptor to Ki for human recombinant sigma1 receptor. Summed up: as §2
Data set [14] is filed under the species Homo sapiens. Kind of data set: Selectivity index, ratio of Ki for human recombinant adrenergic Beta1 receptor expressed in Flp-In CHO to Ki for human recombinant sigma1 receptor. Summed up: as §2
Data set [15] is filed under the species Homo sapiens. Put plainly: Selectivity index, ratio of Ki for human recombinant adrenergic Beta3 receptor to Ki for human recombinant sigma1 receptor. The method, boiled down: as §2
Data set [16] in a line: Selectivity index, ratio of Ki for rat brain BZP receptor to Ki for human recombinant sigma1 receptor. Summed up: as §2
Data set [17] is filed under the species Homo sapiens. Put plainly: Selectivity index, ratio of Ki for human recombinant dopamine D1 receptor to Ki for human recombinant sigma1 receptor. The method, boiled down:
as §2

The species entered for data set [18] is Homo sapiens. Put plainly: Selectivity index, ratio of Ki for human recombinant dopamine D2 receptor to Ki for human recombinant sigma1 receptor. The method, boiled down: as §2
The species entered for data set [19] is Homo sapiens. Put plainly: Selectivity index, ratio of Ki for human recombinant dopamine D4 receptor to Ki for human recombinant sigma1 receptor. Summed up: as §2
For data set [20], the species on record is Homo sapiens. Kind of data set: Selectivity index, ratio of Ki for human recombinant dopamine D5 receptor to Ki for human recombinant sigma1 receptor. The method, boiled down: as §2
The species named for data set [21] is Homo sapiens. Kind of data set: Selectivity index, ratio of Ki for human recombinant DAT receptor to Ki for human recombinant sigma1 receptor.
Data set [22] is filed under the species Homo sapiens. Kind of data set: Selectivity index, ratio of Ki for human recombinant histamine H1 receptor to Ki for human recombinant sigma1 receptor. Summed up: as §2
For data set [23], the species on record is Homo sapiens. Kind of data set: Selectivity index, ratio of Ki for human recombinant histamine H2 receptor to Ki for human recombinant sigma1 receptor. Summed up: as §2
For data set [24], the species on record is Homo sapiens. Kind of data set: Selectivity index, ratio of Ki for human recombinant histamine H4 receptor to Ki for human recombinant sigma1 receptor. The method, boiled down:
as §2

Data set [25] is filed under the species Homo sapiens. Kind of data set: Selectivity index, ratio of Ki for human recombinant Muscarinic acetylcholine M1 receptor to Ki for human recombinant sigma1 receptor. Summed up:
as §2

Data set [26] is filed under the species Homo sapiens. Kind of data set: Selectivity index, ratio of Ki for human recombinant Muscarinic acetylcholine M2 receptor to Ki for human recombinant sigma1 receptor. Summed up: as §2
The species named for data set [27] is Homo sapiens. Kind of data set: Selectivity index, ratio of Ki for human recombinant Muscarinic acetylcholine M3 receptor to Ki for human recombinant sigma1 receptor. The method, boiled down: as §2
The species entered for data set [28] is Homo sapiens. Put plainly: Selectivity index, ratio of Ki for human recombinant Muscarinic acetylcholine M4 receptor to Ki for human recombinant sigma1 receptor. Summed up:
as §2

The species named for data set [29] is Homo sapiens. Put plainly: Selectivity index, ratio of Ki for human recombinant Muscarinic acetylcholine M5 receptor to Ki for human recombinant sigma1 receptor. Summed up:
as §2

The species entered for data set [30] is Homo sapiens. Kind of data set: Selectivity index, ratio of Ki for human recombinant NET receptor to Ki for human recombinant sigma1 receptor. Summed up: as §2
Data set [31] is filed under the species Homo sapiens. Put plainly: Selectivity index, ratio of Ki for human recombinant DOR receptor to Ki for human recombinant sigma1 receptor. Summed up: as §2
The species named for data set [32] is Homo sapiens. Kind of data set: Selectivity index, ratio of Ki for human recombinant KOR receptor to Ki for human recombinant sigma1 receptor. Summed up: as §2
For data set [33], the species on record is Homo sapiens. Put plainly: Selectivity index, ratio of Ki for human recombinant MOR receptor to Ki for human recombinant sigma1 receptor. The method, boiled down: as §2
A short description of data set [34]: Selectivity index, ratio of Ki for rat brain PBR receptor to Ki for human recombinant sigma1 receptor. Summed up:
as §2

In data set [35] the test system is 661W. Kind of data set: Cytotoxicity against mouse 661W cells at 200 uM after 24 hrs by MTT assay. It counts as cell-based. The method, boiled down: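 661W cells treated 24 h with test agent at 10, 30, 100 and 200 μM. Viability is measured by MTT and compared with nontreated cells.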
Data set [36] has as its system 661W. Put plainly: Cytoprotective activity in mouse 661W cells assessed as inhibition of t-BHP induced oxidative stress by measuring increase in cell viability at 30 uM after 24 hrs by MTT assay (Rvb < 50%). It counts as functional. (Tetrazolium dyes change colour on reduction, which living cells bring about.)
Data set [37] has as its system 661W. Put plainly: Cytoprotective activity in mouse 661W cells assessed as inhibition of t-BHP induced oxidative stress by measuring cell viability at 200 uM after 24 hrs by MTT assay (reference value: >50%). It counts as functional, cell-based.
Data set [38] concerns 661W. Put plainly: Cytoprotective activity in mouse 661W cells assessed as inhibition of t-BHP induced oxidative stress by measuring in cell viability at 30 uM in presence of 10 uM of […] preincubated for 30 mins followed by compound addition and measured after 24 hrs by MTT assay. It counts as functional, cell-based. Summed up: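 Same 661W oxidative-stress setup: 55 μM tBHP for 24 h with test agent at 30 μM, plus the σ1 antagonist BD1063 at 10 μM. Viability is read by MTT.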

In data set [39] the test system is 661W. Kind of data set: Cytoprotective activity in mouse 661W cells assessed as reduction in tBHP-induced ROS level at 30 uM after 2 hrs by […] fluorescent microscopic analysis. It counts as functional, cell-based. The method, boiled down: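 661W cells seeded on coverslips for 18 h, then exposed 2 h to 55 μM tBHP with or without test agent or (+)-pentazocine. ROS are detected with CellROX green dye by epifluorescence, with DAPI marking nuclei. Fluorescence intensity is quantified as mean ± SD from three independent experiments, each run in duplicate.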

Activity calls are given as the source filed them. No cut-off for these calls is given here.

Sodium-dependent noradrenaline transporter, sequence (P23975 whole entry): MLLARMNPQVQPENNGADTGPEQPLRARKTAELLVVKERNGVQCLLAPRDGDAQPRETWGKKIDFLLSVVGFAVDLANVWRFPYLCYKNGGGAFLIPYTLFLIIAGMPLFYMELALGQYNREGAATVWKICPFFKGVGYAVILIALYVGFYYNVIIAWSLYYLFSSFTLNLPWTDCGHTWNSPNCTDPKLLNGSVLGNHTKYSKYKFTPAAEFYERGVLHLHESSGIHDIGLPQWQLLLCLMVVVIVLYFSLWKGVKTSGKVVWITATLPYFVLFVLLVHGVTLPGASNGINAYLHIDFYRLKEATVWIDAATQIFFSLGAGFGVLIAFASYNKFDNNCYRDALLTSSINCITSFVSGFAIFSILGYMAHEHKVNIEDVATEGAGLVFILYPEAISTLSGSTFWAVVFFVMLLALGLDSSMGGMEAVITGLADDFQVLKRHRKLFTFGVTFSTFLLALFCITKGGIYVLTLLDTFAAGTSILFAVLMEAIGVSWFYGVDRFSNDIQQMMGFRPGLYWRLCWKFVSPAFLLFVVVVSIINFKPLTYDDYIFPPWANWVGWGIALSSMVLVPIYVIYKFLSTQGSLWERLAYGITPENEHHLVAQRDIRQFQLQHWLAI
Beta-2 adrenergic receptor, sequence (P07550 whole entry, looked up): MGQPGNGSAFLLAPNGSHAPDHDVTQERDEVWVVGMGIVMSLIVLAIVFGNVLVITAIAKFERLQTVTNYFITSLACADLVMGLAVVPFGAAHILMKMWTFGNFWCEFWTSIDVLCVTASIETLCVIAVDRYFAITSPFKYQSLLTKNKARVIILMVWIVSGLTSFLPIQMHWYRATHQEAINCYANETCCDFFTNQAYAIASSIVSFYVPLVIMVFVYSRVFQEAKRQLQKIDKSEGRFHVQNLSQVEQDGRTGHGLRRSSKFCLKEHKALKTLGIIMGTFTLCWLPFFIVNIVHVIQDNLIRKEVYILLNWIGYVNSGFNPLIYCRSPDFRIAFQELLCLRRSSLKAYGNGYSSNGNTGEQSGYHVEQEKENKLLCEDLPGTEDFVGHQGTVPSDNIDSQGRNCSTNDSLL
5-hydroxytryptamine receptor 5A, sequence (P47898 whole entry): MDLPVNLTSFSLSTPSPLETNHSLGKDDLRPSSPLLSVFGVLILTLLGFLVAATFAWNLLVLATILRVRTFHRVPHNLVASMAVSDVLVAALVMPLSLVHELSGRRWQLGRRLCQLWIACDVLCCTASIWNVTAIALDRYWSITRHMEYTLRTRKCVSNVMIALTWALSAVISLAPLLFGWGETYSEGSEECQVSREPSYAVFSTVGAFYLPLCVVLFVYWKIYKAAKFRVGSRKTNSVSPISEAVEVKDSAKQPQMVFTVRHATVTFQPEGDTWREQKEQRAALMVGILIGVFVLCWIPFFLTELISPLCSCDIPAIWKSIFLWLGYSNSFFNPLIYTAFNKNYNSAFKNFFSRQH

The term inhibition denotes the drop in the measured response relative to a control, in per cent. Take `CC[C@H]1c2cc(C)ccc2OC[C@@]1(C)N` (racemic): the inhibition (in data set [1]; in [2]; in the data set filed under Rattus norvegicus) was under 50% in each case.

Regarding `COc1cc(OC)c2c(c1)OC[C@@]1(C)NCC[C@@H]21` (racemic), the inhibition in data set [3] is under 50%. For the same compound, the Ratio Ki in the data set filed under Homo sapiens [4] was over 5; in the data set listed under Homo sapiens [5], over 20; in the data set filed under Homo sapiens [6], over 20; in the data set filed under Homo sapiens [7], over 20; in the data set filed under Homo sapiens [8] it was over 20; in the data set listed under Homo sapiens [9], over 20. Moreover, the Ratio Ki in the data set filed under Homo sapiens [10], in the data set listed under Homo sapiens [11], in the data set listed under Homo sapiens [12], in the data set filed under Homo sapiens [13], in the data set filed under Homo sapiens [14] and in the data set filed under Homo sapiens [15] was over 20 each time. The Ratio Ki (in data set [16]; in the data set filed under Homo sapiens [17]; in the data set listed under Homo sapiens [18]; in the data set listed under Homo sapiens [19]; in the data set listed under Homo sapiens [20]; in the data set filed under Homo sapiens [21]) was over 20 each time. The Ratio Ki in the data set filed under Homo sapiens [22], in the data set filed under Homo sapiens [23], in the data set listed under Homo sapiens [24], in the data set filed under Homo sapiens [25], in the data set filed under Homo sapiens [26] and in the data set filed under Homo sapiens [27] was over 20 throughout. In addition, the Ratio Ki in the data set filed under Homo sapiens [28], in the data set filed under Homo sapiens [29], in the data set listed under Homo sapiens [30], in the data set listed under Homo sapiens [31], in the data set listed under Homo sapiens [32] and in the data set filed under Homo sapiens [33] was over 20 throughout. In [34], the Ratio Ki is over 20. Moreover, the Activity entry is recorded as “Non-Toxic” in the data set with 661W [35] and over 80% in the data set on 661W [36]. Moreover, the result in the data set on 661W [37] and in the data set on 661W [38] was inactive. The inhibition entry in the data set with 661W [39] is “Active”.
